Assay results published in paper PMC3815528 (Molecular nutrition & food research, 2013).

Legend:
[1] = Metabolic profile of [6]-shogaol in human liver microsomes; assay type: in vitro ADME; conditions: human liver microsomes 0.5 mg/mL, [6]-shogaol 50 µM, 30 min
[2] = Metabolic profile of [6]-shogaol in mouse liver microsomes; assay type: in vitro ADME, CD-1 mouse; conditions: mouse liver microsomes 0.5 mg/mL, [6]-shogaol 50 µM, 30 min
How it was run: (§1)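 Microsomes in 100 mM potassium phosphate buffer with an NADPH-regenerating system were preincubated 5 min at 37°C. Reaction was started with test compound (DMSO, final ≤1% v/v) and run 30 min at 37°C, then stopped with an equal volume of ice-cold acetonitrile containing 2% acetic acid. After centrifugation at 13,000g for 10 min, supernatant went to C18 HPLC with electrochemical array detection, read at the 300 mV channel.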

[3] = Metabolic profile of [6]-shogaol in monkey liver microsomes; assay type: in vitro ADME, cynomolgus monkey; conditions: monkey liver microsomes 0.5 mg/mL, [6]-shogaol 50 µM, 30 min
How it was run: as §1

[4] = Metabolic profile of [6]-shogaol in rat liver microsomes; assay type: in vitro ADME, Sprague-Dawley rat; conditions: rat liver microsomes 0.5 mg/mL, [6]-shogaol 50 µM, 30 min
How it was run: as §1

[5] = Metabolic profile of [6]-shogaol in dog liver microsomes; assay type: in vitro ADME, beagle dog; conditions: dog liver microsomes 0.5 mg/mL, [6]-shogaol 50 µM, 30 min
How it was run: as §1

[6] = Kinetic study of [6]-shogaol metabolism to M6 in dog liver microsomes; assay type: in vitro ADME, beagle dog; conditions: dog liver microsomes 0.1 mg/mL, [6]-shogaol 7.8 to 2000 µM, 30 min
[7] = Kinetic study of [6]-shogaol metabolism to M6 in mouse liver microsomes; assay type: in vitro ADME, CD-1 mouse; conditions: mouse liver microsomes 0.1 mg/mL, [6]-shogaol 7.8 to 2000 µM, 30 min
[8] = Kinetic study of [6]-shogaol metabolism to M6 in human liver microsomes; assay type: in vitro ADME; conditions: probe [6]-shogaol (substrate)
[9] = system: HCT-116 human colon cancer cells; assay: MTT growth inhibition, human colon cancer cells; assay type: cell-based; conditions: read-out: IC50, cell viability (MTT); HCT-116, 24 hours, 0 to 80 µM
[10] = system: H-1299 human lung cancer cells; assay: MTT growth inhibition, human lung cancer cells; assay type: cell-based; conditions: read-out: IC50, cell viability (MTT); H-1299, 24 hours, 0 to 80 µM
[11] = system: H-1299 human lung cancer cells; assay: Induction of apoptosis; assay type: cell-based; conditions: H-1299, 10 µM compound, 24 hours
How it was run: (§2)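 Cells in McCoy's 5A with 10% FBS, 1% penicillin/streptomycin and 1% glutamine were seeded at 5000 cells/well and allowed to attach overnight at 37°C. They were then exposed to test compound in DMSO, diluted in medium, for 24 h. Lysates were spun at 300 g for 10 min and run in a histone–DNA sandwich ELISA (anti-histone-biotin/anti-DNA-POD, 2 h RT; ABTS 15 min; A430). Triplicate; fold over DMSO control, mean ± SD.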

[12] = system: HCT-116 human colon cancer cells; assay: Induction of apoptosis; assay type: cell-based; conditions: HCT-116, 10 µM compound, 24 hours
How it was run: as §2

| Compound | Relative abundance of metabolite formed from [6]-shogaol [1] | Relative abundance of metabolite formed from [6]-shogaol [2] | Relative abundance of metabolite formed from [6]-shogaol [3] | Relative abundance of metabolite formed from [6]-shogaol [4] | Relative abundance of metabolite formed from [6]-shogaol [5] | Vmax of M6 formation [6] | Vmax of M6 formation [7] | Km at 30 min [8] | IC50 [9] | IC50 [10] | Induction of apoptosis compared to DMSO control [11] | Induction of apoptosis compared to DMSO control [12] |
| --- | --- | --- | --- | --- | --- | --- | --- | --- | --- | --- | --- | --- |
| CCCCCCCC(=O)CCc1ccc(O)c(OC)c1 [M11, 1-(4'-hydroxy-3'-methoxyphenyl)-decan-3-one] | major product | minute amounts | minute amounts | very minor product | very minor product |  |  |  |  |  |  |  |
| CCCCCC=CC(O)CCc1ccc(O)c(OC)c1 (stereo not drawn) [M6, 1-(4'-hydroxy-3'-methoxyphenyl)-4-decen-3-ol] | intermediate relative amount | dominant peak | minor metabolite | dominant peak | intermediate relative amount | 7.33 +/− 0.43 nanomoles per minute per milligram liver microsomes | 4.10 +/− 0.19 nanomoles per minute per milligram liver microsomes | 45.6 µM |  |  |  |  |
| CCCCC/C=C/C(=O)CCc1ccc(O)c(OC)c1 [[6]-shogaol] |  |  |  |  |  |  |  |  | 19.9 µM | 17.3 µM | ~2 fold | 1 fold |
| CCCCC/C=C/C(=O)/C=C/c1ccc(O)c(OC)c1 [M14, (1E, 4E)-1-(4'-hydroxy-3'-methoxyphenyl)-deca-1,4-dien-3-one] | smallest amount | minor | major metabolite | minor | minor |  |  |  |  |  |  |  |
| CCCCCCCC(=O)/C=C/c1ccc(O)c(OC)c1 [M15, (E)-1-(4'-hydroxy-3'-methoxyphenyl)-dec-1-en-3-one] | very minor | very minor | abundant | very minor | abundant |  |  |  |  |  |  |  |
